≈ marks a conversion by molar mass, not a printed value.
Tests used:
[1] = tested on: Mycobacterium tuberculosis; assay: Antibacterial activity against Mycobacterium tuberculosis H37RvMA grown in 7H9/ADC medium measured 7 to 14 days post inoculation by broth microdilution method; format: functional
[2] = tested on: Mycobacterium tuberculosis; assay: Antibacterial activity against Mycobacterium tuberculosis H37RvMA grown in GAST/Fe medium measured 7 to 14 days post inoculation by broth microdilution method; format: functional
Outline: (§1)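 H37RvMa grown to OD600 0.6–0.7, diluted 1:100 in GAST/Fe. Compounds two-fold serially diluted from a top concentration of 640 μM, in duplicate. Incubated at 37 °C with humidification.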

Vero = assay: Cytotoxicity against African green monkey Vero cells assessed as reduction in cell viability by MTT assay; format: cell-based; conditions: Chlorocebus sabaeus
Outline: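 MTT assay in Vero cells, samples in triplicate on one occasion. Stocks at 20 mg/mL in DMSO, diluted in complete medium as 10-fold serial dilutions over 6 concentrations. Emetine used as reference. IC50 derived by non-linear dose-response curve fitting.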

[3] = Kinetic solubility of the compound in fasted-state simulated intestinal fluid at 10 to 220 uM at pH 6.5 after 2 hrs by shake flask method; format: physicochemical; conditions: read-out: Kinetic_solubility
Outline: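 Miniaturised shake flask. 10 mM DMSO stocks spiked 1:50 into duplicate FaSSIF (pH 6.5), 2% final DMSO. Shaken 2 h at 25 °C, filtered, analysed by HPLC-DAD against calibration standards (10–220 μM).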

[4] = Lipophilicity, log P of the compound at 100 uM at pH 7.4 after 3 hrs by shake-flask method; format: physicochemical; conditions: buffer
Outline: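 Shake-flask method run in triplicate. A 10 mM stock was spiked into a 1:1 mixture of phosphate buffer (pH 7.4) and n-octanol, then shaken at 1500 rpm on an orbital shaker for 3 h at room temperature.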

[5] = tested on: Mycobacterium tuberculosis; assay: Antibacterial activity against wild type Mycobacterium tuberculosis H37Rv grown in GAST/Fe medium measured on day 14 post inoculation by broth microdilution method; format: functional; conditions: 336 h; outline: as §1
[6] = tested on: Mycobacterium tuberculosis; assay: Antibacterial activity against Mycobacterium tuberculosis H37Rv grown in middlebrook 7H9 medium measured on day 7 and 14 by MABA assay; format: functional; conditions: 168 h
[7] = tested on: Mycobacterium tuberculosis; assay: Antibacterial activity against Mycobacterium tuberculosis […] SAWC1125 grown in middlebrook 7H9 medium measured on day 7 and 14 by MABA assay; format: functional; conditions: 168 h
Outline: (§2)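 Clinical M. tuberculosis strains tested by broth microdilution in 7H9 medium. On days 7 and 14, Alamar Blue added and plates reincubated 24 h at 37 °C. Colour read by eye (blue means no growth, pink means growth). MIC90 is the lowest concentration with no colour change.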

[8] = tested on: Mycobacterium tuberculosis; assay: Antibacterial activity against Mycobacterium tuberculosis […] SAWC3933 grown in middlebrook 7H9 medium measured on day 7 and 14 by MABA assay; format: functional; conditions: 168 h; outline: as §2
[9] = tested on: Mycobacterium tuberculosis; assay: Antibacterial activity against Mycobacterium tuberculosis […] SAWC3385 grown in middlebrook 7H9 medium measured on day 7 and 14 by MABA assay; format: functional; conditions: 168 h; outline: as §2
[10] = tested on: Mycobacterium tuberculosis; assay: Antibacterial activity against Mycobacterium tuberculosis […] SAWC3200 grown in middlebrook 7H9 medium measured on day 7 and 14 by MABA assay; format: functional; conditions: 168 h; outline: as §2
[11] = tested on: Mycobacterium tuberculosis; assay: Antibacterial activity against Mycobacterium tuberculosis […] SAWC3388 grown in middlebrook 7H9 medium measured on day 7 and 14 by MABA assay; format: functional; conditions: 168 h; outline: as §2
[12] = tested on: Mycobacterium tuberculosis; assay: Antibacterial activity against Mycobacterium tuberculosis […] SAWC3906 grown in middlebrook 7H9 medium measured on day 7 and 14 by MABA assay; format: functional; conditions: 168 h; outline: as §2
Liver [13] = assay: Metabolic stability in rat liver microsomes assessed as compound remaining at 0.1 uM after 30 mins by LC-MS/MS analysis; format: ADME, microsome; conditions: 0.5 h
Outline: (§3)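 Compound at 0.1 μM incubated in duplicate with mouse, rat or pooled human liver microsomes (0.4 mg/mL) at 37 °C. Run with and without 1 mM NADPH, sampled at predetermined time points.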

Plasma = assay: Fraction unbound in human plasma at 5 uM pre-incubated for 1 hr by ultra-centrifugation and LC-MS/MS method; format: ADME, cell-free
Outline: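 Pooled human plasma spiked to 5 μM and pre-incubated 1 h at 37 °C. Duplicate aliquots ultracentrifuged 4 h at 37 °C; an unspun aliquot served as the total sample. Analyte measured by LC-MS/MS.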

Liver [14] = assay: Metabolic stability in human liver microsomes assessed as compound remaining at 0.1 uM after 30 mins by LC-MS/MS analysis; format: ADME, microsome; conditions: 0.5 h; outline: as §3
Liver [15] = assay: Metabolic stability in mouse liver microsomes assessed as compound remaining at 0.1 uM after 30 mins by LC-MS/MS analysis; format: ADME, microsome; conditions: 0.5 h; outline: as §3
Mus musculus [16] = assay: Apparent elimination half life in C57/BL6 mouse at 20 mg/kg, po measured up to 24 hrs post dose by LC-MS/MS analysis; format: ADME, organism-based; conditions: in vivo
Outline: (§4)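 Male mice, 3 per route, not fasted, free access to water. Oral dose given as aqueous suspension in 0.5% (w/v) hydroxypropyl methylcellulose with 0.4% (v/v) Tween 80. Blood drawn into heparinised tubes at 0.5, 1, 3, 5, 8, 12 and 24 h, kept below -15 °C, protein-precipitated with ice-cold acetonitrile. Quantified by LC-MS/MS against standards made in drug-free mouse blood.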

Mus musculus [17] = assay: Cmax in C57/BL6 mouse at 20 mg/kg, po measured up to 24 hrs post dose by LC-MS/MS analysis; format: ADME, organism-based; parameters: dose 20 mg/kg, route oral; conditions: in vivo; outline: as §4
Mus musculus [18] = assay: Tmax in C57/BL6 mouse at 20 mg/kg, po measured up to 24 hrs post dose by LC-MS/MS analysis; format: ADME, organism-based; conditions: in vivo; outline: as §4
Mus musculus [19] = assay: AUC (0 to infinity) in C57/BL6 mouse at 20 mg/kg, po measured up to 24 hrs post dose by LC-MS/MS analysis; format: ADME, organism-based; parameters: dose 20 mg/kg, route oral, time infinity; conditions: in vivo; outline: as §4
Mus musculus [20] = assay: Oral bioavailability in C57/BL6 mouse at 20 mg/kg measured up to 24 hrs post dose by LC-MS/MS analysis; format: ADME, organism-based; conditions: in vivo; outline: as §4
Mus musculus [21] = assay: Apparent elimination half life in C57/BL6 mouse at 5 mg/kg, iv measured up to 24 hrs post dose by LC-MS/MS analysis; format: ADME, organism-based; conditions: in vivo
Outline: (§5)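 Male mice, 3 animals, not fasted, given an IV bolus in 10% DMSO, 50% propylene glycol/ethanol (4:1) and 40% polyethylene glycol or water. Blood sampled into heparinised tubes at 0.17, 0.5, 1, 3, 5, 8, 12 and 24 h, stored frozen, precipitated with ice-cold acetonitrile. Measured by LC-MS/MS with internal standards against blood-matrix calibration standards.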

Mus musculus [22] = assay: Volume of distribution in C57/BL6 mouse at 5 mg/kg, iv measured up to 24 hrs post dose by LC-MS/MS analysis; format: ADME, organism-based; conditions: in vivo; outline: as §5
Mus musculus [23] = assay: AUC (0 to infinity) in C57/BL6 mouse at 5 mg/kg, iv measured up to 24 hrs post dose by LC-MS/MS analysis; format: ADME, organism-based; parameters: dose 5 mg/kg, route intravenous, time infinity; conditions: in vivo; outline: as §5
[24] = tested on: Mycobacterium tuberculosis; assay: Antibacterial activity against cytochrome bd oxidase knockout GFP-fused Mycobacterium tuberculosis H37RvMA grown in 7H9/GLU/ADC medium measured on day 7 and day 14 post inoculation by fluorescence plate reader assay; format: functional
[25] = tested on: Mycobacterium tuberculosis; assay: Antibacterial activity against cytochrome bd oxidase knockout GFP-fused Mycobacterium tuberculosis H37RvMA grown in GAST/Fe medium measured on day 7 and day 14 post inoculation by fluorescence plate reader assay; format: functional
[26] = Kinetic solubility of the compound in pH 7.4 solution at 10 to 220 uM after 2 hrs by shake flask method; format: physicochemical; conditions: buffer, pH 7.4, 2 h, 220 µM
[27] = Mycobacterium tuberculosis, H37RvMA, read-out: MIC99

## CC(C)Oc1ccc(NC(=O)c2cc(N(C)Cc3ccc(F)cc3)ncn2)cc1
[1]
  MIC99: 5 µM (≈ 1.97 µg/mL)
[2]
  MIC99: 1.2 µM (≈ 0.473 µg/mL)
Vero
  IC50: 254 µM
[3]
  solubility kinetic at 2 h: < 5 µM
[4]
  logD at 3 h, 100 µM: 5
[5]
  MIC99: 1.25 to 5 µM (≈ 0.493 to 1.97 µg/mL)
[6]
  MIC90: 1.25 µM (≈ 0.493 µg/mL)
[7]
  MIC90: 2.5 µM (≈ 0.986 µg/mL)
[8]
  MIC90: 2.5 µM (≈ 0.986 µg/mL)
[9]
  MIC90: 0.31 µM (≈ 0.122 µg/mL)
[10]
  MIC90: < 0.08 µM
[11]
  MIC90: 0.31 µM (≈ 0.122 µg/mL)
[12]
  MIC90: 0.31 µM (≈ 0.122 µg/mL)
Liver [13]
  Stability: 43%
Plasma
  Fu: 0.04%
Liver [14]
  Stability: 64%
Liver [15]
  Stability: 37%

## CN(Cc1ccc(C(F)(F)F)nc1)c1cc(C(=O)Nc2ccccc2)ncn1
[1]
  MIC99: 37 µM (≈ 14.3 µg/mL)
[2]
  MIC99: 10 µM (≈ 3.87 µg/mL)
Vero
  IC50: 258 µM
[3]
  solubility kinetic at 2 h: < 5 µM
[4]
  logD at 3 h, 100 µM: 3.7
Liver [13]
  Stability: 72%
Plasma
  Fu: 0.05%
Liver [14]
  Stability: 85%
Liver [15]
  Stability: 87%
Mus musculus [16]
  betat1/2(app): 7.2 h
Mus musculus [17]
  Cmax: 3.4 µM
Mus musculus [18]
  Tmax: 4 h
Mus musculus [19]
  AUC: 1999 µM·min
Mus musculus [20]
  F: 42%
Mus musculus [21]
  betat1/2(app): 0.7 h
Mus musculus [22]
  Vd: 0.7 L/kg
Mus musculus [23]
  AUC: 1179 µM·min

## COc1ccc(NC(=O)c2cc(N(C)Cc3ccccc3)ncn2)cc1
[1]
  MIC99: 20 µM (≈ 6.97 µg/mL)
[2]
  MIC99: 10 µM (≈ 3.48 µg/mL)
[24]
  MIC99: >20 µM
Vero
  IC50: 287 µM
[3]
  solubility kinetic at 2 h: < 5 µM
[4]
  logD at 3 h, 100 µM: 4.07

## CN(Cc1ccc(S(C)(=O)=O)cc1)c1cc(C(=O)Nc2ccccc2)ncn1
[25]
  MIC99: > 125 µM
[24]; [27]
  MIC99: > 125 µM
[26]
  Kinetic_solubility: 10 µM

## CN(Cc1ccc(C(F)(F)F)nc1)c1cc(C(=O)Nc2nncs2)ncn1
[1]
  MIC99: 50 µM (≈ 19.8 µg/mL)
[2]
  MIC99: 5 µM (≈ 1.98 µg/mL)
Vero
  IC50: 28 µM
[3]
  solubility kinetic at 2 h: 195 µM (≈ 77.1 µg/mL)
[4]
  logD at 3 h, 100 µM: 1.4
[26]
  Kinetic_solubility: 191 µM
[7]
  MIC90: 2.5 µM (≈ 0.988 µg/mL)
[8]
  MIC90: 10 to 20 µM (≈ 3.95 to 7.91 µg/mL)
[9]
  MIC90: 10 µM (≈ 3.95 µg/mL)
[10]
  MIC90: 2.5 to 5 µM (≈ 0.988 to 1.98 µg/mL)
[11]
  MIC90: 10 µM (≈ 3.95 µg/mL)
[12]
  MIC90: 2.5 to 5 µM (≈ 0.988 to 1.98 µg/mL)
Liver [13]
  Stability: 88%
Plasma
  Fu: 0.32%
Liver [14]
  Stability: 100%
Liver [15]
  Stability: 78%
Mus musculus [16]
  betat1/2(app): 3 h
Mus musculus [17]
  Cmax: 10.8 µM
Mus musculus [18]
  Tmax: 1 h
Mus musculus [19]
  AUC: 5614 µM·min
Mus musculus [20]
  F: 67%
Mus musculus [21]
  betat1/2(app): 3 h
Mus musculus [22]
  Vd: 1.7 L/kg
Mus musculus [23]
  AUC: 2106 µM·min

## CN(Cc1cccnc1)c1cc(C(=O)Nc2ccccc2)ncn1
[25]
  MIC99: 37 µM (≈ 11.8 µg/mL)
[24]; [27]
  MIC99: 48 µM (≈ 15.3 µg/mL)
[26]
  Kinetic_solubility: 150 µM

## CN(Cc1ccc(C(F)(F)F)cc1)c1cc(C(=O)NC2CCCCC2)ncn1
[25]
  MIC99: 12 µM (≈ 4.71 µg/mL)
[24]; [27]
  MIC99: > 125 µM
[26]
  Kinetic_solubility: 5 µM
